# Measured values collected from several papers.
# Lines come from different studies, so protocols differ.
# Sample: plasma
Compound,host,route,dose,setting,half-life [h]
NS(=O)(=O)NCCNc1nonc1C(=NO)Nc1ccc(F)c(Br)c1,human,oral,700 mg,"multiple doses, twice daily, steady state, patients",3
COCCOc1cnc2ccn([C@H](C)c3nnc4c(F)cc(-c5cnn(C)c5)cn34)c(=O)c2c1,human,oral,50 mg,"multiple doses, once daily, patients",15.3
C[C@@H](Nc1cc(F)cc(F)c1)c1cc(C(=O)N(C)C)cc2c(=O)cc(N3CCOCC3)oc12,human,oral,30 mg,patients,3.79
O=C(/C=C/c1cccc(S(=O)(=O)Nc2ccccc2)c1)NO,human,intravenous,2000 mg/m²,patients,1.42
CCOc1cc([C@@H](CS(C)(=O)=O)N2C(=O)c3cccc(NC(C)=O)c3C2=O)ccc1OC,human,oral,30 mg,"single dose, healthy volunteers",8.08
CC(C)[C@](O)(c1ccc2cc(OC(F)F)c(OC(F)F)cc2c1)c1c[nH]nn1,female human,oral,450 mg,single dose,6.4
COc1ccc([C@@H]2CN(C(=O)[C@@H](O)CO)C[C@@]2(C)[C@@H](C)O)cc1OC1CN(c2ccc(C)cn2)C1,human,oral,1.5 mg,"single dose, healthy volunteers",13.5
CC(C)(C)OC[C@@H]1C(=O)NCCN1C(=O)C[C@H](N)Cc1cc(F)c(F)cc1F,male human,oral,5 mg,"multiple doses, steady state, healthy volunteers",24.7
CS(=O)(=O)CCC#N,human,oral,300 mg,"multiple doses, once daily",21.3
CO[C@H]1CC[C@H](N2C(=O)CNc3ncc(-c4ccc(C(C)(C)O)nc4)nc32)CC1,human,oral,15 mg,patients,3.35
O=C(Nc1c(Cl)cncc1Cl)c1ccc(OC(F)F)c(OCC2CC2)c1,human,oral,0.375 mg,single dose,19.7
COc1cc(C(=O)NC2CCN(C)CC2)c(F)cc1Nc1ncc(C(F)(F)F)c(Oc2cccc3c2C(=O)N(C)C3)n1,human,oral,200 mg,"multiple doses, once daily, patients",20.4
C[C@@H](c1ccc2nccn2c1)n1nnc2ncc(-c3cnn(C)c3)nc21,human,oral,200 mg,,4.2
C#C[C@]1(COP(=O)(O)OP(=O)(O)OP(=O)(O)O)O[C@@H](n2cnc3c(N)nc(F)nc32)C[C@@H]1O,human,oral,200 mg,single dose,116
CO[C@@H]1[C@H](OC(=O)N2CC(CCN3CCOCC3)C2)CC[C@]2(CO2)[C@H]1[C@@]1(C)O[C@@H]1CC=C(C)C,human,subcutaneous,4.8 mg,"single dose, healthy volunteers",0.91
OC[C@H]1O[C@@H](c2ccc(Cl)c(Cc3ccc(O[C@H]4CCOC4)cc3)c2)[C@H](O)[C@@H](O)[C@@H]1O,male human,oral,25 mg,"multiple doses, once daily, steady state",8.44
CCNCCCNC/C=C\CNCCCNCC,human,intravenous,50 mg,"patients, infusion",0.18
CC(C)(O)c1cc(Nc2cc(Oc3cn(C4CC4)nc3C3CCOCC3)ccn2)ccn1,human,oral,,patients,6.7
CC(C)(Sc1ccncc1-c1ccc(C#N)c2ccccc12)C(=O)O,male human,oral,5 mg,"single dose, fasted, healthy volunteers",14.2
Cc1nc(C(=O)NCC(=O)O)c(O)c2ccc(Oc3ccccc3)cc12,human,oral,100 mg,"single dose, healthy volunteers",11.7
CO[C@H]1/C=C\C=C(/C)C(=O)NC2=CC(=O)C(NCCN(C)C)=C(C[C@@H](C)C[C@H](OC)[C@H](O)[C@@H](C)/C=C(\C)[C@@H]1OC(N)=O)C2=O,human,intravenous,12 mg/m²,"patients, infusion",14.1
Nc1cc(C(F)(F)F)c(-c2cc(N3CCOCC3)nc(N3CCOCC3)n2)cn1,human,oral,25 mg/day,patients,36.8
CN(C)Cc1ccc(S(=O)(=O)n2ccc(/C=C/C(=O)NO)c2)cc1,human,oral,,patients,~4
Cc1cc(Nc2ncc(Cl)c(Nc3ccccc3S(=O)(=O)C(C)C)n2)c2c(c1C1CCN(C)CC1)C[C@@H](C)O2,human,oral,160 mg,"single dose, fed",34.7
Cc1nc(-c2cn3c(n2)-c2ccc(-c4cnn(C(C)(C)C(N)=O)c4)cc2OCC3)n(C(C)C)n1,human,oral,6 mg,patients,22.4
C/C(=C\c1csc(C)n1)[C@@H]1C[C@@H]2O[C@]2(C)CCC[C@H](C)[C@H](O)[C@@H](C)C(=O)C(C)(C)[C@@H](O)CC(=O)N1,human,intravenous,20 mg/m²,patients,62.2
c1cnc2ccc(Nc3nc(NC4CC4)c4nc[nH]c4n3)cc2c1,human,oral,400 mg/m²,patients,3.6
CC(C)n1cc(C#N)c2cc(-n3cc(C(=O)O)cn3)ccc21,human,oral,100 mg,"single dose, fasted, healthy volunteers",6.6
CC(C)(O)c1ccccc1-c1ccc2[nH]c(/C=C/c3ccc(C(F)(F)F)cc3)nc2c1,male human,oral,2 mg,"single dose, fasted, healthy volunteers",47.8
CCOc1cc2ncc(C#N)c(Nc3ccc(OCc4ccccn4)c(Cl)c3)c2cc1NC(=O)/C=C/[C@H]1CCCN1C,human,oral,80 mg,single dose,12.9
Cn1cc(-c2ccc(S(=O)(=O)[C@@H]3C[C@@H](C(=O)NC4(C#N)CC4)N(C(=O)C4(C(F)(F)F)CC4)C3)c(C(F)(F)F)c2)cn1,human,oral,1 mg,"single dose, fasted, healthy volunteers",5.47
